# Results from ChEMBL document CHEMBL1135748, “4-Substituted D-glutamic acid analogues: the first potent inhibitors of glutamate racemase (MurI) enzyme with antibacterial activity” (J Med Chem, 2002).
# Tests used:
# [1] = Inhibitory activity against recombinant Glutamate Racemase from Streptococcus pneumoniae expressed in Escherichia coli
# Procedure, shortened: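 Enzyme purified by Ni(II) IMAC, imidazole gradient, from E. coli paste overexpressing the S. pneumoniae racemase; dialysed into Tris-HCl pH 7.8 with β-mercaptoethanol. Enzyme (6 µg mL-1) with 10 mM L-glutamate, inhibitor added before enzyme, 15 min at room temperature. Quenched with Marfey's reagent; derivatised 60 min at 40 °C. D/L-Glu separated by C18 HPLC, A340. Conversion from D/(D+L) peak areas over decreasing inhibitor concentrations gives IC50.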
# [2] = system: Streptococcus pneumoniae; assay: In vitro whole cell growth inhibition against PN-R6 strain of Streptococcus pneumoniae; format: functional
# Procedure, shortened: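 NCCLS microtiter broth dilution. Compounds in DMSO, 2-fold serial dilutions from 250 to 0.25 µg/mL in Mueller–Hinton II broth plus 5% lysed horse blood. Inoculum 5 × 10^5 CFU/mL; final DMSO 2.5%. Incubated overnight at 35 °C. MIC is the lowest concentration visibly inhibiting growth.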
# [3] = system: Streptococcus pneumoniae; assay: Antibacterial activity against Streptococcus pneumoniae Park1 strain; format: functional
# [4] = system: Moraxella catarrhalis; assay: Antibacterial activity against Moraxella catarrhalis BC-1 strain; format: functional
# [5] = system: Staphylococcus aureus; assay: Antibacterial activity against Staphylococcus aureus 027 strain; format: functional
# [6] = system: Streptococcus pneumoniae; assay: Antibacterial activity against Streptococcus pneumoniae R6 strain; format: functional
smiles,measurement,setting,value
N[C@H](C[C@H](C/C=C/c1ccc2ccccc2c1)C(=O)O)C(=O)O,IC50,[1],0.5 µg/mL
same,MIC,[2],0.5 µg/mL
N[C@H](C[C@H](Cc1cc2ccccc2s1)C(=O)O)C(=O)O,MIC,[3],0.24 µg/mL
same,IC50,[1],0.036 µg/mL
same,MIC,[4],> 250 µg/mL
same,MIC,[5],> 250 µg/mL
same,MIC,[6],0.24 µg/mL
same,MIC,[2],0.24 µg/mL
C#CC[C@@H](C[C@@H](N)C(=O)O)C(=O)O,IC50,[1],5.5 µg/mL
same,MIC,[2],31.3 µg/mL
N[C@H](C[C@H](Cc1ccc(C(F)(F)F)cc1)C(=O)O)C(=O)O,IC50,[1],0.8 µg/mL
same,MIC,[2],7.8 µg/mL
N[C@H](C[C@H](Cc1ccc(NC(=O)Nc2ccccc2)cc1)C(=O)O)C(=O)O,IC50,[1],0.49 µg/mL
same,MIC,[2],15.6 µg/mL
N[C@H](C[C@H](Cc1ccc(Cl)cc1)C(=O)O)C(=O)O,IC50,[1],0.3 µg/mL
same,MIC,[2],0.5 µg/mL
N[C@H](C[C@H](Cc1ccc(NS(=O)(=O)c2ccccc2)cc1)C(=O)O)C(=O)O,IC50,[1],10.2 µg/mL
same,MIC,[2],> 250 µg/mL
N[C@H](C[C@H](Cc1cccc(-c2ccco2)c1)C(=O)O)C(=O)O,IC50,[1],0.5 µg/mL
same,MIC,[2],0.24 µg/mL
N[C@H](C[C@H](Cc1nc2ccccc2s1)C(=O)O)C(=O)O,IC50,[1],0.38 µg/mL
same,MIC,[2],0.24 µg/mL
N[C@H](C[C@H](C/C=C/c1ccccc1)C(=O)O)C(=O)O,IC50,[1],0.1 µg/mL
same,MIC,[2],0.4 µg/mL
N[C@H](C[C@H](Cc1cccc(-c2ccccc2)c1)C(=O)O)C(=O)O,IC50,[1],0.7 µg/mL
same,MIC,[2],0.5 µg/mL
N[C@H](C[C@H](CCCC1CCCCC1)C(=O)O)C(=O)O,IC50,[1],0.6 µg/mL
same,MIC,[2],2 µg/mL
N[C@H](C[C@H](Cc1cccc(-c2cc3ccccc3s2)c1)C(=O)O)C(=O)O,IC50,[1],0.3 µg/mL
same,MIC,[2],0.5 µg/mL
N[C@H](C[C@H](Cc1ccc2ccccc2c1)C(=O)O)C(=O)O,MIC,[3],3.9 µg/mL
same,IC50,[1],0.1 µg/mL
same,MIC,[4],62.5 µg/mL
same,MIC,[5],> 250 µg/mL
same,MIC,[6],0.25 µg/mL
same,MIC,[2],0.25 µg/mL
N[C@H](C[C@H](Cc1cccc(Br)c1)C(=O)O)C(=O)O,IC50,[1],0.13 µg/mL
same,MIC,[2],0.5 µg/mL
N[C@H](C[C@H](Cc1cc(C(F)(F)F)cc(C(F)(F)F)c1)C(=O)O)C(=O)O,IC50,[1],> 100 µg/mL
same,MIC,[2],> 250 µg/mL
N[C@H](C[C@H](CCCc1ccccc1)C(=O)O)C(=O)O,IC50,[1],0.5 µg/mL
same,MIC,[2],3.9 µg/mL
N[C@H](C[C@H](Cc1cccc2ccccc12)C(=O)O)C(=O)O,IC50,[1],5.6 µg/mL
same,MIC,[2],3.9 µg/mL
N[C@H](C[C@H](Cc1ccccc1-c1ccccc1)C(=O)O)C(=O)O,IC50,[1],> 100 µg/mL
same,MIC,[2],> 250 µg/mL
CC(C)(C)c1ccc(C[C@@H](C[C@@H](N)C(=O)O)C(=O)O)cc1,IC50,[1],0.6 µg/mL
same,MIC,[2],1 µg/mL
N[C@H](C[C@H](Cc1ccccc1)C(=O)O)C(=O)O,IC50,[1],0.3 µg/mL
same,MIC,[2],0.5 µg/mL
N[C@H](C[C@H](Cc1ccccc1Br)C(=O)O)C(=O)O,IC50,[1],6.3 µg/mL
same,MIC,[2],31.3 µg/mL
N[C@H](C[C@H](Cc1ccc(-c2cc3ccccc3s2)cc1)C(=O)O)C(=O)O,IC50,[1],0.65 µg/mL
same,MIC,[2],3.9 µg/mL
N[C@H](C[C@H](C/C=C/C=C/c1ccccc1)C(=O)O)C(=O)O,IC50,[1],9.1 µg/mL
same,MIC,[2],3.9 µg/mL
N[C@H](C[C@H](Cc1cccc(Cl)c1)C(=O)O)C(=O)O,IC50,[1],3.4 µg/mL
same,MIC,[2],1 µg/mL
COc1ccc(C[C@@H](C[C@@H](N)C(=O)O)C(=O)O)cc1,IC50,[1],0.1 µg/mL
same,MIC,[2],0.5 µg/mL
N[C@H](C[C@H](Cc1cccs1)C(=O)O)C(=O)O,IC50,[1],0.1 µg/mL
same,MIC,[2],1 µg/mL
N[C@H](C[C@H](Cc1ccc(-c2ccccc2)cc1)C(=O)O)C(=O)O,IC50,[1],0.078 µg/mL
same,MIC,[2],1 µg/mL
N[C@H](C[C@H](Cc1sc2ccccc2c1Cl)C(=O)O)C(=O)O,IC50,[1],0.01 µg/mL
same,MIC,[2],0.5 µg/mL
N[C@H](C[C@H](Cc1cccc([N+](=O)[O-])c1)C(=O)O)C(=O)O,IC50,[1],5.2 µg/mL
same,MIC,[2],2 µg/mL
N[C@H](C[C@H](Cc1cccc(C(F)(F)F)c1)C(=O)O)C(=O)O,IC50,[1],0.8 µg/mL
same,MIC,[2],0.5 µg/mL
N[C@H](C[C@H](Cc1csc2ccccc12)C(=O)O)C(=O)O,IC50,[1],1.7 µg/mL
same,MIC,[2],7.8 µg/mL
COc1cc(C[C@@H](C[C@@H](N)C(=O)O)C(=O)O)cc(OC)c1OC,IC50,[1],81 µg/mL
same,MIC,[2],> 250 µg/mL
COc1cccc(C[C@@H](C[C@@H](N)C(=O)O)C(=O)O)c1,IC50,[1],0.2 µg/mL
same,MIC,[2],0.5 µg/mL
N[C@H](C[C@H](Cc1ccc([N+](=O)[O-])cc1)C(=O)O)C(=O)O,IC50,[1],5.2 µg/mL
same,MIC,[2],2 µg/mL
N[C@H](C[C@H](Cc1cc(Cl)cc(Cl)c1)C(=O)O)C(=O)O,IC50,[1],3 µg/mL
same,MIC,[2],3.9 µg/mL
N[C@H](C[C@H](Oc1ccccc1)C(=O)O)C(=O)O,IC50,[1],26.5 µg/mL
same,MIC,[2],62.5 µg/mL
N[C@H](C[C@H](CC#Cc1ccccc1)C(=O)O)C(=O)O,IC50,[1],0.37 µg/mL
same,MIC,[2],2 µg/mL
N[C@H](C[C@H](CNC(=O)c1ccccc1)C(=O)O)C(=O)O,IC50,[1],9.4 µg/mL
same,MIC,[2],62.5 µg/mL
N[C@H](C[C@H](Cc1cc2ccccc2o1)C(=O)O)C(=O)O,IC50,[1],0.1 µg/mL
same,MIC,[2],0.24 µg/mL
N[C@H](C[C@H](Cc1ccc(-c2ccsc2)cc1)C(=O)O)C(=O)O,IC50,[1],0.32 µg/mL
same,MIC,[2],0.24 µg/mL
N[C@H](C[C@H](Cc1cc2ccccc2[nH]1)C(=O)O)C(=O)O,IC50,[1],9.8 µg/mL
same,MIC,[2],62.5 µg/mL
N[C@H](C[C@H](Oc1ccc(-c2ccccc2)cc1)C(=O)O)C(=O)O,IC50,[1],8.2 µg/mL
same,MIC,[2],31.3 µg/mL
N[C@H](C[C@H](Cc1ccccc1Cl)C(=O)O)C(=O)O,IC50,[1],7.1 µg/mL
same,MIC,[2],3.9 µg/mL
N[C@H](C[C@H](Cc1ccc(-c2ccc3ccccc3c2)cc1)C(=O)O)C(=O)O,IC50,[1],0.42 µg/mL
same,MIC,[2],7.8 µg/mL
N[C@H](C[C@H](Oc1ccc(Oc2ccccc2)cc1)C(=O)O)C(=O)O,IC50,[1],46.3 µg/mL
same,MIC,[2],125 µg/mL
